EC50 and Activity data for 15 compounds are collected here from ChEMBL document CHEMBL4014320 (J Med Chem, 2017).

The first test concerns the target T1, Peroxisome proliferator-activated receptor gamma (Homo sapiens, UniProt P37231).
T1 sequence (P37231 whole entry): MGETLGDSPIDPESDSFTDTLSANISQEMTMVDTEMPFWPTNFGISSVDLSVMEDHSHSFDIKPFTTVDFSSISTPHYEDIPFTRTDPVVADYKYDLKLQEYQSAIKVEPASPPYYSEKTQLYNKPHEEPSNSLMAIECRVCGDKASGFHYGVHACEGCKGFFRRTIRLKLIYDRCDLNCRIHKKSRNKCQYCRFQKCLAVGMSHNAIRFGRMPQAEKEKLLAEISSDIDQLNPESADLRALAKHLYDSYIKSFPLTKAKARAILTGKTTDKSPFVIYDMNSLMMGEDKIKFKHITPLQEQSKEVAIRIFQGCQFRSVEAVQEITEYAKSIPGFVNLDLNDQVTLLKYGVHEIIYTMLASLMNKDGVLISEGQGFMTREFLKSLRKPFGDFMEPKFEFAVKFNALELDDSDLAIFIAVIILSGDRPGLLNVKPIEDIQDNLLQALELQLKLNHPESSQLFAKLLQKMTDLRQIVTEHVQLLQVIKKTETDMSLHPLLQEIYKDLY
In words: Agonist activity at human GAL4 fused PPARgamma-Hinge-LBD expressed in HEK293T cells after 18 hrs by luciferase reporter gene assay. The test is classed as cell-based, HEK-293T.
Conditions: not given
Put shortly: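 HEK293T cells were co-transfected with human GAL4-PPARγ-hinge-LBD and a 5× multimerized UAS-luciferase reporter (4.5 μg each) and grown serum-free for 18 h at 37 °C under 5% CO2. After 18 h, luminescence was read. EC50 came from plotting fold change over DMSO; points were run in triplicate, with two biological replicates.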
As to `O=S(=O)(Nc1cc(Cl)c(Oc2cnc3ccccc3c2)c(Cl)c1)c1ccc(Br)cc1F`, the concentration for a half-maximal effect (EC50) was determined as 2 nM.
In turn, `O=S(=O)(Nc1cc(Cl)c(Oc2cnc3ccccc3c2)c(Cl)c1)c1ccc(Br)c(F)c1` had an EC50 of 169 nM.
Still for that read-out and setting: under `O=S(=O)(Nc1cc(Cl)c(Oc2cnc3ccccc3c2)c(Cl)c1)c1ccc(Br)c(C(F)(F)F)c1` stands 957 nM; under `Cc1cc(C)c(S(=O)(=O)Nc2cc(Cl)c(Oc3cnc4ccccc4c3)c(Cl)c2)c(C)c1`, 3310 nM.
`O=S(=O)(Nc1cc(Cl)c(Oc2cnc3ccccc3c2)c(Cl)c1)c1ccccc1Cl` returned an EC50 of 5810 nM.
Same read-out and setting: under `O=S(=O)(Nc1cc(Cl)c(Oc2cnc3ccccc3c2)c(Cl)c1)c1ccc(Br)cc1` stands 151 nM; under `O=S(=O)(Nc1cc(Cl)c(Oc2cnc3ccccc3c2)c(Cl)c1)c1ccc(Br)cc1OC(F)(F)F`, 4 nM; under `O=S(=O)(Nc1cc(Cl)c(Oc2cnc3ccccc3c2)c(Cl)c1)c1ccc(Br)cc1C(F)(F)F`, 94 nM.
With `O=S(=O)(Nc1cc(Cl)c(Oc2cnc3ccccc3c2)c(Cl)c1)c1cc(F)c(Br)cc1F`, the concentration for a half-maximal effect (EC50) worked out at 131 nM.
For `O=S(=O)(Nc1cc(Cl)c(Oc2cnc3ccccc3c2)c(Cl)c1)c1ccc2ccccc2c1`, the EC50 stood at 4290 nM.
On the same count and under the same terms, under `O=S(=O)(Nc1cc(Cl)c(Oc2cnc3ccccc3c2)c(Cl)c1)c1ccc(Br)cc1Cl` stands 134 nM.
Regarding `Cc1cc(S(=O)(=O)Nc2cc(Cl)c(Oc3cnc4ccccc4c3)c(Cl)c2)ccc1Br`, the EC50 amounted to 600 nM.

The target in another test is T2, Peroxisome proliferator-activated receptor gamma (Homo sapiens) (UniProt P37231).
T2 sequence (whole entry): T1 sequence (P37231 whole entry)
Description: Agonist activity at human GAL4 fused PPARgamma-Hinge-LBD expressed in HEK293T cells after 18 hrs by luciferase reporter gene assay relative to rosiglitazone. The format is cell-based. To be noted: HEK-293T. Put shortly: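 HEK293T cells carried transfected human GAL4-PPARγ-hinge-LBD and a 5× UAS-luciferase reporter. Maximal transcriptional output was normalized to rosiglitazone, taken as 100% transactivation. Points were run in triplicate, with two biological replicates.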
Background: A reporter such as luciferase makes a cellular process visible.
Consider `O=S(=O)(Nc1cc(Cl)c(Oc2cnc3ccccc3c2)c(Cl)c1)c1ccc(Br)cc1F`, for which the Activity came out at 13%.
Compound `O=S(=O)(Nc1cc(Cl)c(Oc2cnc3ccccc3c2)c(Cl)c1)c1cccs1` gave an Activity of 14%.
As to `O=S(=O)(Nc1cc(Cl)c(Oc2cnc3ccccc3c2)c(Cl)c1)c1ccc(Br)c(F)c1`, the Activity amounted to 9%.
Take `O=S(=O)(Nc1cc(Cl)c(Oc2cnc3ccccc3c2)c(Cl)c1)c1ccc(Br)c(C(F)(F)F)c1`: the Activity was 18%.
`Cc1cc(C)c(S(=O)(=O)Nc2cc(Cl)c(Oc3cnc4ccccc4c3)c(Cl)c2)c(C)c1` had an Activity of 14%.
`COc1cccc(C(=O)Nc2cc(Cl)c(Oc3cnc4ccccc4c3)c(Cl)c2)c1` gave an Activity of 2%.
`O=S(=O)(Nc1cc(Cl)c(Oc2cnc3ccccc3c2)c(Cl)c1)c1ccccc1Cl`: the Activity is 19%.
The same measure, in the same setting: under `O=S(=O)(Nc1cc(Cl)c(Oc2cnc3ccccc3c2)c(Cl)c1)c1ccc(Br)cc1` stands 11%; under `O=S(=O)(Nc1cc(Cl)c(Oc2cnc3ccccc3c2)c(Cl)c1)c1ccc(Br)cc1OC(F)(F)F`, 21%; under `O=S(=O)(Nc1cc(Cl)c(Oc2cnc3ccccc3c2)c(Cl)c1)c1ccc(Br)cc1C(F)(F)F`, 34%.
Compound `O=S(=O)(Nc1cc(Cl)c(Oc2cnc3ccccc3c2)c(Cl)c1)c1cc(F)c(Br)cc1F` came in with an Activity of 10%.
In turn, `O=S(=O)(Nc1cc(Cl)c(Oc2cnc3ccccc3c2)c(Cl)c1)c1ccc2ccccc2c1` showed an Activity of 23%.
Consider `O=S(=O)(Nc1cc(Cl)c(Oc2cnc3ccccc3c2)c(Cl)c1)c1ccc(Br)cc1Cl`, for which the Activity was determined as 27%.
As to `Cc1cc(S(=O)(=O)Nc2cc(Cl)c(Oc3cnc4ccccc4c3)c(Cl)c2)ccc1Br`, the Activity is 29%.

The subject of another test is Rattus norvegicus. Description: Antidiabetic activity in Zucker fa/fa rat assessed as decrease in blood glucose levels at 0.3 mg/kg administered via oral gavage for 14 days by oral glucose tolerance test. The format is functional. Also noted: scale not given: the % may be the effect or the level left.
Conditions: not given
Consider `O=S(=O)(Nc1cc(Cl)c(Oc2cnc3ccccc3c2)c(Cl)c1)c1ccc(Cl)cc1Cl` [INT131], for which the Activity came out at 30%.

As usually defined, the EC50 is the midpoint of the concentration-response curve.
